Assay [1] deals with Escherichia coli. Briefly: Inhibition of Hoechst 33342 dye in norA-deficient Escherichia coli DH10B expressing pTrc99A at 2 ug/mL by spectrofluorometer analysis. The assay is classed as functional, organism-based. The conditions noted are these: K-12 DH10B. The gist of the method:
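Everted membrane vesicles were made from overnight E. coli DH10B carrying pTrcHis2C-norA or control pTrc99A. PMSF (0.1 mM final) was added before French press and DNase (0.1 mg/mL final) to the lysate. Vesicles were diluted to 80 µg protein/mL in 50 mM potassium HEPES, 8.5 mM NaCl, 2 mM MgCl2, pH 7.2. Hoechst 33342 was added, then Mg2+-ATP after the signal stabilised (~30 s). Inhibitor was added at 150–160 s. Fluorescence ex 355/em 457 nm over 300 s.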

In assay [2] the test system is Staphylococcus aureus. Nature of the assay: Antibacterial activity against Staphylococcus aureus ATCC 29213 […] at 0.2 to 25 ug/ml after 20 hrs by microdilution method. The format is functional, organism-based. The gist of the method: (§1)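 Broth microdilution in Mueller Hinton broth II with an inoculum of 5 × 10⁵ cfu/mL, incubated 20 h at 35 °C. MIC is the lowest concentration with no visible growth. Controls were bacteria with DMSO at up to about 1%, and ciprofloxacin. Run to CLSI/EUCAST guidelines in duplicate or more.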
In general terms: In broth dilution the organism is exposed to a series of concentrations in liquid medium.

Assay [3] addresses T1, Quinolone resistance protein NorA (Staphylococcus aureus) (UniProt P0A0J7).
T1 sequence (whole entry): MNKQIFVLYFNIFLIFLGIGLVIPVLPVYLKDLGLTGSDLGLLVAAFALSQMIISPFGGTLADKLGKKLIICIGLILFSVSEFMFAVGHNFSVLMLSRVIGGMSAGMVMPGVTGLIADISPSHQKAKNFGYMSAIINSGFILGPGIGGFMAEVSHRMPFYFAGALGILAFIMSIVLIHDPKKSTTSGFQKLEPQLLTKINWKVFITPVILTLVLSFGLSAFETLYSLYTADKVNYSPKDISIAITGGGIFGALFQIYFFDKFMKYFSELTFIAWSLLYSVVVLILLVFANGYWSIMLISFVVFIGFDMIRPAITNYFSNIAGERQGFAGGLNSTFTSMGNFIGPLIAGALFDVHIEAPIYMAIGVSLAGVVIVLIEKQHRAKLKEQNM
Nature of the assay: Inhibition of norA-mediated ethidium bromide efflux in methicillin-resistant Staphylococcus aureus SA-1199B at 2.5 ug/ml by spectrofluorometric analysis. In outline:
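Whole-cell efflux assay, strain grown in Mueller Hinton II broth; compounds dissolved in DMSO, 1% DMSO in MHB II as negative control, reserpine as positive control. Background read from a pellet resuspended in clean MHB II. Fluorescence read in duplicate at ex 530 nm / em 600 nm; the mean is reported as percent reduction of efflux versus control.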

The target in assay [4] is T1, Quinolone resistance protein NorA (Staphylococcus aureus). Briefly: Inhibition of norA-mediated ethidium bromide efflux in methicillin-resistant Staphylococcus aureus SA-1199B at 20 ug/ml by spectrofluorometric analysis. The gist of the method:
(§2)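 Ethidium bromide efflux from S. aureus cells in MHB II, compounds dissolved in DMSO. Reserpine 20 µg/mL as positive control and 1% DMSO as negative control; background taken from a resuspended pellet in clean medium. Fluorescence read at ex 530/em 600 nm in duplicate; mean given as percent reduction of efflux versus control.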

The target is the same in assay [5]. The conditions noted are these: ATCC 29213.
Assay [6] shares this target. Nature of the assay: Inhibition of norA-mediated ethidium bromide efflux in methicillin-resistant Staphylococcus aureus SA-1199B at 5 ug/ml by spectrofluorometric analysis. In outline:
as §2

The target is the same in assay [7]. Briefly: Inhibition of norA-mediated ethidium bromide efflux in methicillin-resistant Staphylococcus aureus SA-1199B at 10 ug/ml by spectrofluorometric analysis. In outline: as §2
The target is the same in assay [8]. Nature of the assay: Inhibition of norA in Staphylococcus aureus SA-1199B overexpressing norA assessed as fold reduction in ciprofloxacin MIC at 12.5 ug/mL by checkerboard assay. In outline: (§3)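 Checkerboard in MHB with twofold serial dilutions: ciprofloxacin 0.05–12.5 µg/mL against inhibitor 0.2–25 µg/mL. Inoculum 5 × 10⁵ cfu/mL, 20 h at 35 °C, visual MIC read-out. Fold reduction of ciprofloxacin MIC recorded at the inhibitor concentration giving it. FIC index is the sum of both drugs' FICs; ≤0.5 counts as synergy.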

Assay [9] concerns the target T2, Quinolone resistance protein NorA (Staphylococcus aureus, UniProt P0A0J7).
T2 sequence (P0A0J7 whole entry): T1 sequence (whole entry)
Briefly: Inhibition of norA-mediated ethidium bromide efflux in methicillin-resistant Staphylococcus aureus SA-1199B by spectrofluorometric analysis. In outline:
as §2

Assay [10] deals with Staphylococcus aureus. Briefly: Antibacterial activity against Staphylococcus aureus SA-1199B overexpressing norA at 0.2 to 25 ug/ml after 20 hrs by microdilution method. The assay is classed as functional, organism-based. In outline: as §1
For assay [11], the target named is T1, Quinolone resistance protein NorA (Staphylococcus aureus). Nature of the assay: Inhibition of norA in Staphylococcus aureus SA-1199B overexpressing norA assessed as fold reduction in ciprofloxacin MIC at 25 ug/mL by checkerboard assay.
Assay [12] has the same target. Nature of the assay: Inhibition of norA in Staphylococcus aureus ATCC 29213 assessed as fold reduction in ciprofloxacin MIC at 12.5 ug/mL by checkerboard assay.
Assay [13] has the same target. Briefly: Inhibition of norA in Staphylococcus aureus ATCC […] assessed as fold reduction in ciprofloxacin MIC at 25 ug/mL by checkerboard assay.
Assay [14] relates to Escherichia coli. Briefly: Inhibition of acridine orange efflux in norA-deficient Escherichia coli DH10B expressing pTrc99A at 2 ug/mL by spectrofluorometer analysis. The conditions noted are these: K-12 DH10B. The format is functional, organism-based. In outline:
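Proton gradient was read with acridine orange (500 nM final) in NorA-enriched or pTrc99A control everted E. coli DH10B vesicles. Buffer: 50 mM potassium HEPES, 8.5 mM NaCl, 2 mM MgCl2, pH 7.2. Vesicles were energised with Mg2+-ATP. Valinomycin and nigericin dissipated the gradients, and norfloxacin was given at 10 µM. Fluorescence ex 494/em 530 nm.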

Assay [15] has as its target T1, Quinolone resistance protein NorA (Staphylococcus aureus). The conditions noted are these: SA-1199B.
For assay [16] the target is unchanged. Nature of the assay: Inhibition of norA in Staphylococcus aureus SA-1199B overexpressing norA assessed as fold reduction in ciprofloxacin MIC by checkerboard assay.
The target is the same in assay [17]. Briefly: Inhibition of norA in Staphylococcus aureus SA-1199B overexpressing norA assessed as fold reduction in ciprofloxacin MIC by checkerboard assay. The gist of the method:
as §3

Activity calls are given as the source filed them. The rule behind the calls is not given here. Some results are limits rather than exact numbers.

As for `COc1cccc(/C=C/C(=O)c2ccc(O)cc2)c1OC`, in the assay with Escherichia coli [1], the inhibition – broadly, the change of the read-out against control, counted positive when it falls – is “inactive”. In addition, the result with Staphylococcus aureus [2] and in the assay on Staphylococcus aureus [10] was inactive. In addition, the inhibition in assay [3] was 11.7%; in assay [4], 90.8%; in [6], 38%; in [7] it was 73.3%. For the same compound, in [5], the FICI worked out at 0.25. In addition, the fractional inhibitory concentration index (FICI) in assay [8] stood at 0.25. The IC50 (commonly the concentration needed to halve the response being measured) in [9] came to 24.3 µM.

With `CN(C)CCOc1ccc(C(=O)/C=C/c2ccc(N(C)C)cc2)cc1`, in [11], the “fractional inhibitory concentration index (FICI)” value is “inactive”. Moreover, in assay [12], the fractional inhibitory concentration index (FICI) is 0.5. Further, the inhibition result with Escherichia coli [1] was “inactive”. The result in the assay on Staphylococcus aureus [2] and with Staphylococcus aureus [10] was inactive. The inhibition in assay [3] was determined as 48%; in assay [4], 98.7%; in assay [6], 96.5%; in [7], 97.4%. This compound yielded an IC50 in [9] of 7.7 µM.

For `COc1ccc(/C=C/C(=O)c2ccc(O)cc2)cc1OC`, the fractional inhibitory concentration index (FICI) in assay [11] and in assay [13] was 0.25 throughout. In addition, the inhibition entry in the assay with Escherichia coli [1] is “inactive”. Also, the result in the assay with Staphylococcus aureus [2] and with Staphylococcus aureus [10] was inactive. The inhibition worked out at 14% in assay [3], 87.9% in [4], 38.3% in [6] and 64.3% in assay [7]. The midpoint of inhibition in [9], the IC50, lay at 26.5 µM.

Turning to `COc1cc(/C=C/C(=O)c2cccc(OC(=O)c3ccccc3)c2)cc(OC)c1`, in the assay on Escherichia coli [1], the inhibition result is “inactive”.

On to `COc1ccc(C(=O)/C=C/c2cccc(N(C)C)c2)c(OC)c1OC`, for which the inhibition result with Escherichia coli [1] is “inactive”.

Take `COc1ccc(OC)c(/C=C/C(=O)c2ccc(O)cc2)c1`: the fractional inhibitory concentration index (FICI) in [12] and in [8] was 0.25 in each case. Further, the inhibition result in the assay with Escherichia coli [1] is “inactive”. Moreover, the outcome in the assay on Staphylococcus aureus [2] and in the assay on Staphylococcus aureus [10] was inactive. Besides, the inhibition in assay [3] is 23.3%; in [4], 91%; in [6] it was 56.6%; in [7], 82.7%. The same compound gave an IC50 in assay [9] of 15 µM.

`COc1ccc(C(=O)/C=C/c2cccc(OCCN(C)C)c2)c(OC)c1OC`: the inhibition entry in the assay on Escherichia coli [1] is “inactive”. In the assay on Escherichia coli [14], the inhibition entry is “Active”.

With `CN(C)CCOc1ccc(C(=O)/C=C/c2ccccc2)cc1`, the fractional inhibitory concentration index (FICI) in assay [11] and in assay [13] was more than 0.5 throughout. Further, the inhibition result in the assay with Escherichia coli [1] was “inactive”. Besides, the result in the assay with Staphylococcus aureus [2] and in the assay with Staphylococcus aureus [10] was inactive. In addition, the inhibition in [3] worked out at 21.8%; in [4] it was 83.6%; in [6] it was 36.1%; in assay [7] it was 56.9%. For the same compound, the IC50 in [9] was determined as 28.4 µM.

Take `CN(C)CCOc1ccc(C(=O)/C=C/c2ccccc2F)cc1`: the fractional inhibitory concentration index (FICI) was 0.25 in assay [11] and more than 1 in assay [13]. Besides, the inhibition result in the assay with Escherichia coli [1] is “inactive”. The outcome with Staphylococcus aureus [2] and in the assay on Staphylococcus aureus [10] was inactive. The inhibition in assay [3] stood at 33.7%; in [4], 97%; in [6], 48.5%; in [7], 70.3%. Moreover, in assay [9], 18.1 µM corresponded to half-maximal inhibition (IC50).

As to `CN(C)CCOc1ccc(C(=O)/C=C/c2ccc(F)cc2)cc1`, the inhibition entry in the assay on Escherichia coli [1] is “inactive”.

Regarding `COc1ccc(CCN(C)CCCC(C#N)(c2ccc(OC)c(OC)c2)C(C)C)cc1OC` (configuration not stated), in the assay with Escherichia coli [1], the inhibition entry was “inactive”.

For the compound `C=CCOc1ccc(C(=O)/C=C/c2cccc(OC)c2OC)cc1`, the inhibition entry with Escherichia coli [1] was “inactive”.

`COc1ccc(/C=C/C(=O)c2ccccc2OC)c(OC)c1`: the inhibition result with Escherichia coli [1] is “inactive”.

As for `COc1ccc(/C=C/C(=O)c2ccc(O)cc2)c(OC)c1`, in the assay on Escherichia coli [1], the inhibition result was “inactive”. The result in the assay on Staphylococcus aureus [2] and in the assay with Staphylococcus aureus [10] was inactive. In addition, the inhibition amounted to 17.3% in assay [3], 89.6% in assay [4], 24.1% in assay [6] and 62.7% in assay [7]. For the same compound, the FICI in assay [5] came out at 0.25. In [8], the fractional inhibitory concentration index (FICI) stood at 0.25. Moreover, in [9], the IC50 was 29.1 µM.

Consider `CN(C)CCOc1ccc(C(=O)/C=C/c2ccc(C#N)cc2)cc1`, for which the inhibition result with Escherichia coli [1] is “inactive”.

On to `CN(C)CCOc1ccc(C(=O)/C=C/c2cccc(F)c2)cc1`, for which the inhibition result in the assay with Escherichia coli [1] is “inactive”.

On to `COC(=O)[C@H]1[C@H]2C[C@@H]3c4[nH]c5cc(OC)ccc5c4CCN3C[C@H]2C[C@@H](OC(=O)c2cc(OC)c(OC)c(OC)c2)[C@@H]1OC` [RESERPINE], for which the values for the inhibition in [3], in assay [6] and in assay [7] were 30%, 48.1% and 71.8%, respectively. In addition, the FICI in assay [15] and in assay [5] was 0.25 throughout. In [9], this compound displayed an IC50 of 8.2 µM.

Consider `COc1cc(OC)c(/C=C/C(=O)c2ccc(O)cc2)c(OC)c1`, for which the inhibition result in the assay with Escherichia coli [1] is “inactive”.

In the case of `COc1cc(O)cc(C)c1/C=C/C(=O)c1ccc(O)cc1`, in [12], the fractional inhibitory concentration index (FICI) was 0.25. Moreover, the inhibition entry with Escherichia coli [1] and in the assay on Escherichia coli [14] was “inactive” throughout. The inhibition entry was “Dose-dependent effect” in [16]; 36.6% in assay [3]; 91.7% in assay [4]; 63.7% in assay [6]; 84.3% in [7]; “Dose-dependent effect” in [17]. Besides, the result in the assay with Staphylococcus aureus [2] and in the assay on Staphylococcus aureus [10] was inactive. Also, the FICI in assay [15] stood at 0.25. For the same compound, half-maximal inhibition in assay [9] (IC50) required 13.4 µM.

Consider `COc1cc(/C=C/C(=O)c2ccc(OC)c(OC)c2OC)cc(OC)c1`, for which, in the assay on Escherichia coli [1], the inhibition result is “inactive”.

As for `C[C@@H]1O[C@@H](Oc2c(-c3ccc(O)cc3)oc3cc(O)cc(O)c3c2=O)[C@H](OC(=O)/C=C/c2ccc(O)cc2)[C@H](O)[C@H]1OC(=O)/C=C/c1ccc(O)cc1`, the inhibition entry in the assay on Escherichia coli [1] is “inactive”.

Source of the values: ChEMBL document CHEMBL2157969, “Chalcone inhibitors of the NorA efflux pump in Staphylococcus aureus whole cells and enriched everted membrane vesicles” (Bioorg Med Chem, 2012).
